ChEMBL document CHEMBL4043110 (Bioorg Med Chem, 2017)
The source made the active and inactive calls. The calls are words filed in the database; no cut-off is given here.

Experiments:
[1] = test system: Epidermal growth factor receptor (Homo sapiens), P00533 [L858R,T790M]; assay: Inhibition of EGFR L858R/T790M mutant in human H1975 cells assessed as inhibition of ERK phosphorylation at P-p44/42 residue up to 1000 nmol/L after 6 hrs by Western blot analysis; assay type: cell-based
How it was run: (§1)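 The buffer was supplemented with protease inhibitor cocktail, 40 mmol/L sodium fluoride and 1 mmol/L sodium orthovanadate. Protein was quantified by BCA before immunoblotting.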

[2] = test system: BEAS-2B; assay: Antiproliferative activity against human BEAS2B cells after 72 hrs by MTS assay; assay type: cell-based
[3] = test system: Epidermal growth factor receptor (Homo sapiens), P00533 [UNDEFINED MUTATION]; assay: Inhibition of EGFR exon 19 deletion mutant in human PC9 cells assessed as inhibition of ERK phosphorylation at P-p44/42 residue up to 1000 nmol/L after 6 hrs by Western blot analysis; assay type: cell-based; how it was run: as §1
Sequence of Epidermal growth factor receptor (Homo sapiens), P00533 [UNDEFINED MUTATION] (P00533 whole entry, looked up, stated change not applied): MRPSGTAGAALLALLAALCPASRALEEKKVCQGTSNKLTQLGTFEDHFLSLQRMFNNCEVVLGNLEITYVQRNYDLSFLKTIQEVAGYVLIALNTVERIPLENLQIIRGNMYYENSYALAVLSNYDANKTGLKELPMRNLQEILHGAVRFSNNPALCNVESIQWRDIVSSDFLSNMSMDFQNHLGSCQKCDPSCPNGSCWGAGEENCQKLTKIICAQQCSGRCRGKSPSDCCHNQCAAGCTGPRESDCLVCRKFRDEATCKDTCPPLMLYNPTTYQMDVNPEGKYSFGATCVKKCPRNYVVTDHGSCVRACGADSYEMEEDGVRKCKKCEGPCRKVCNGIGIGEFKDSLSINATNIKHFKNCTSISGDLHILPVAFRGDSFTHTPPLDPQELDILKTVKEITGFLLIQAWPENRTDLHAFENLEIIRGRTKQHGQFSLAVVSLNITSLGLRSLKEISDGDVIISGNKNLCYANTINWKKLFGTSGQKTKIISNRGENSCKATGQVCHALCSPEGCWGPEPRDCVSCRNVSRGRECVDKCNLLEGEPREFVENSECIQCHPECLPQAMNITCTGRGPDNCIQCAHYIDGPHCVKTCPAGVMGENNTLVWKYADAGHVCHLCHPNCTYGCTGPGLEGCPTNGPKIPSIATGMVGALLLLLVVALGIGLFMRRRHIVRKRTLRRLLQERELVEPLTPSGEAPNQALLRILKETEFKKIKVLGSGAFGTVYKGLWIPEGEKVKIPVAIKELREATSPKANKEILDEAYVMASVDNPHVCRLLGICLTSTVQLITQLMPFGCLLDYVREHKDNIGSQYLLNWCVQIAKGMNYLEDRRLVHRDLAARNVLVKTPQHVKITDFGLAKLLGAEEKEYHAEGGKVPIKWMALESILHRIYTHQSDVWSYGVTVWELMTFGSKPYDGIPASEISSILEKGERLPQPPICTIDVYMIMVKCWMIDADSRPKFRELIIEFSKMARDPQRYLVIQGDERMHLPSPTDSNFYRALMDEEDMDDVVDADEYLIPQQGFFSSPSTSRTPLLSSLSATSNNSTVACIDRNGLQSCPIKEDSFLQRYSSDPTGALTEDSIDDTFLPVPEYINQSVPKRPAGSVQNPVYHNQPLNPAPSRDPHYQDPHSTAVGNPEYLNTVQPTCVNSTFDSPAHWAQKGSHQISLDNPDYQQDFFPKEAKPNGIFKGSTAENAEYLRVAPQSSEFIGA

[4] = biological target: T1, Epidermal growth factor receptor (Homo sapiens, UniProt P00533); assay: Inhibition of wild-type EGFR phosphorylation at Y1086 residue in human LoVo cells up to 1000 nmol/L after 6 hrs by Western blot analysis; assay type: cell-based; how it was run: as §1
T1 sequence (P00533 whole entry): as the sequence (P00533 whole entry, looked up, stated change not applied) above

[5] = test system: Epidermal growth factor receptor (Homo sapiens), P00533 [UNDEFINED MUTATION]; assay: Inhibition of EGFR exon 19 deletion mutant phosphorylation at Y1086 residue in human PC9 cells up to 1000 nmol/L after 6 hrs by Western blot analysis; assay type: cell-based; how it was run: as §1
[6] = biological target: T1, Epidermal growth factor receptor; assay: Inhibition of wild-type EGFR in human LoVo cells assessed as inhibition of AKT phosphorylation at S473 residue up to 1000 nmol/L after 6 hrs by Western blot analysis; assay type: cell-based; how it was run: as §1
[7] = species on record: Homo sapiens; assay: Selectivity index, ratio of IC50 for wild type EGFR (unknown origin) to IC50 for EGFR L858R/T790M double mutant (unknown origin)
[8] = test system: Epidermal growth factor receptor (Homo sapiens), P00533 [UNDEFINED MUTATION]; assay: Inhibition of EGFR exon 19 deletion mutant in human PC9 cells assessed as inhibition of AKT phosphorylation at S473 residue up to 1000 nmol/L after 6 hrs by Western blot analysis; assay type: cell-based; how it was run: as §1
[9] = test system: PC-9; assay: Antiproliferative activity against human PC9 cells harboring EGFR exon 19 deletion mutant after 72 hrs by MTS assay; assay type: functional, cell-based; conditions: PC-9, 72 h
How it was run: (§2)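 NCI-H460, PC9 or NCI-H1975 cells were grown in RPMI 1640 with 10% FBS at 37 °C and 5% CO2, and used at passages 3–5 from thawing. Exponentially growing cells were seeded at 7000 cells/well. After 24 h the medium was replaced with medium containing a 3-fold serial dilution of compound in DMSO, and cells were incubated 72 h at 37 °C. MTS was added for 2 h and A490 read. Samples were run in triplicate and repeated at least three times.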

[10] = biological target: T1, Epidermal growth factor receptor; assay: Inhibition of wild-type EGFR in human LoVo cells assessed as inhibition of ERK phosphorylation at P-p44/42 residue up to 1000 nmol/L after 6 hrs by Western blot analysis; assay type: cell-based; how it was run: as §1
[11] = biological target: T1, Epidermal growth factor receptor; assay: Inhibition of wild-type EGFR (unknown origin) using Tyr 4 peptide as substrate in presence of ATP by Z-LYTE kinase assay
[12] = test system: Epidermal growth factor receptor (Homo sapiens), P00533 [L858R,T790M]; assay: Inhibition of EGFR L858R/T790M mutant in human H1975 cells assessed as inhibition of AKT phosphorylation at S473 residue up to 1000 nmol/L after 6 hrs by Western blot analysis; assay type: cell-based; how it was run: as §1
[13] = test system: NCI-H460; assay: Antiproliferative activity against human NCI-H460 cells after 72 hrs by MTS assay; assay type: functional, cell-based; conditions: NCI-H460, 72 h; how it was run: as §2
[14] = Solubility of the compound in PBS at pH 7.4; assay type: physicochemical
[15] = test system: NCI-H1975; assay: Antiproliferative activity against human NCI-H1975 cells harboring EGFR L858R/T790M double mutant after 72 hrs by MTS assay; assay type: functional, cell-based; conditions: NCI-H1975, 72 h; how it was run: as §2
[16] = test system: Epidermal growth factor receptor (Homo sapiens), P00533 [L858R,T790M]; assay: Inhibition of EGFR L858R/T790M mutant phosphorylation at Y1086 residue in human H1975 cells up to 1000 nmol/L after 6 hrs by Western blot analysis; assay type: cell-based; how it was run: as §1
[17] = biological target: Epidermal growth factor receptor (Homo sapiens, UniProt P00533, L858R/T790M); assay: Inhibition of EGFR L858R/T790M mutant (unknown origin) using Tyr 4 peptide as substrate in presence of ATP by Z-LYTE kinase assay
Sequence of Epidermal growth factor receptor (Homo sapiens, UniProt P00533, L858R/T790M) (P00533 25-1210 T790M/L858R limits assumed): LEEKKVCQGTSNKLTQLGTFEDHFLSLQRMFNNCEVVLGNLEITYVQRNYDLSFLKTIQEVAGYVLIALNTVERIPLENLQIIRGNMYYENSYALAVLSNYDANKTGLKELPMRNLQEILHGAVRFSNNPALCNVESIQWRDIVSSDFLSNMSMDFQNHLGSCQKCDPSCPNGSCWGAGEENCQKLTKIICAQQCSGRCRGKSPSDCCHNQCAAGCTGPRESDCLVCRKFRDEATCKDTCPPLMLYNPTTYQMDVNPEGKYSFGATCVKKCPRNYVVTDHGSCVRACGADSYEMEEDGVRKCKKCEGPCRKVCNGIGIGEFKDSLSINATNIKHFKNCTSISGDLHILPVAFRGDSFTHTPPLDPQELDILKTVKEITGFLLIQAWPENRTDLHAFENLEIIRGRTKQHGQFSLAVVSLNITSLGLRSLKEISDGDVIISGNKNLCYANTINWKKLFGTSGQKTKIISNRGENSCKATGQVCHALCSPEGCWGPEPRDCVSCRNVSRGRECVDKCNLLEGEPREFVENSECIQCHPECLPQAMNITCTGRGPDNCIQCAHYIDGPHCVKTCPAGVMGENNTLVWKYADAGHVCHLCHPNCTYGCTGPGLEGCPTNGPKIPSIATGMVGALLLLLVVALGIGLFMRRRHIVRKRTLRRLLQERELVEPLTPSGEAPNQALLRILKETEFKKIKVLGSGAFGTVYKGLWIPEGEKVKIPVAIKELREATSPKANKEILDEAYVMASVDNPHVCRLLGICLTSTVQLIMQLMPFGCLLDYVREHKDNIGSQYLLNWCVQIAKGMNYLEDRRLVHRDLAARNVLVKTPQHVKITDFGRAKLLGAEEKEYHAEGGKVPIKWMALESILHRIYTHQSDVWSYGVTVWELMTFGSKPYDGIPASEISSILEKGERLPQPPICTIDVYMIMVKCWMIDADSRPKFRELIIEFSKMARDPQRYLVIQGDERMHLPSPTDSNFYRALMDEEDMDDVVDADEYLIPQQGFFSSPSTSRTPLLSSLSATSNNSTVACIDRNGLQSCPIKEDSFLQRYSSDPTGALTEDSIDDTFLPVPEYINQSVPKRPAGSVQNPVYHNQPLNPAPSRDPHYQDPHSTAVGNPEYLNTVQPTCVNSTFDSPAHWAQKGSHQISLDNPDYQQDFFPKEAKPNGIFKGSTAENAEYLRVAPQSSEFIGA

[18] = test system: Mus musculus; assay: Toxicity in nude mouse assessed as effect on body weight at 5 mg/kg/day, ig administered once daily for 30 days; assay type: organism-based; conditions: in vivo, po, 720 h
[19] = test system: NCI-H1975; assay: Antitumor activity against human NCI-H1975 cells harboring L858R/T790M mutant xenografted in nude mouse at 5 mg/kg/day, ig administered once daily for 30 days measured every 2 days of dosing; assay type: functional, organism-based
How it was run: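 Female nude mice (6–8 weeks) were injected subcutaneously in the right flank with NCI-H1975 cells (1 × 10^6/mouse). Once tumors reached about 150–200 mm3, mice were randomized (n = 10 per group). They were dosed intragastrically at 5 mg/kg/day for 30 consecutive days, or given vehicle DMSO/Cremophor-EL/PBS (1:1:8). Tumor length and width were measured by caliper every two days, and volume = width × width × length/2.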

Sequence of Epidermal growth factor receptor (Homo sapiens), P00533 [L858R,T790M] (P00533 whole entry T790M/L858R, looked up): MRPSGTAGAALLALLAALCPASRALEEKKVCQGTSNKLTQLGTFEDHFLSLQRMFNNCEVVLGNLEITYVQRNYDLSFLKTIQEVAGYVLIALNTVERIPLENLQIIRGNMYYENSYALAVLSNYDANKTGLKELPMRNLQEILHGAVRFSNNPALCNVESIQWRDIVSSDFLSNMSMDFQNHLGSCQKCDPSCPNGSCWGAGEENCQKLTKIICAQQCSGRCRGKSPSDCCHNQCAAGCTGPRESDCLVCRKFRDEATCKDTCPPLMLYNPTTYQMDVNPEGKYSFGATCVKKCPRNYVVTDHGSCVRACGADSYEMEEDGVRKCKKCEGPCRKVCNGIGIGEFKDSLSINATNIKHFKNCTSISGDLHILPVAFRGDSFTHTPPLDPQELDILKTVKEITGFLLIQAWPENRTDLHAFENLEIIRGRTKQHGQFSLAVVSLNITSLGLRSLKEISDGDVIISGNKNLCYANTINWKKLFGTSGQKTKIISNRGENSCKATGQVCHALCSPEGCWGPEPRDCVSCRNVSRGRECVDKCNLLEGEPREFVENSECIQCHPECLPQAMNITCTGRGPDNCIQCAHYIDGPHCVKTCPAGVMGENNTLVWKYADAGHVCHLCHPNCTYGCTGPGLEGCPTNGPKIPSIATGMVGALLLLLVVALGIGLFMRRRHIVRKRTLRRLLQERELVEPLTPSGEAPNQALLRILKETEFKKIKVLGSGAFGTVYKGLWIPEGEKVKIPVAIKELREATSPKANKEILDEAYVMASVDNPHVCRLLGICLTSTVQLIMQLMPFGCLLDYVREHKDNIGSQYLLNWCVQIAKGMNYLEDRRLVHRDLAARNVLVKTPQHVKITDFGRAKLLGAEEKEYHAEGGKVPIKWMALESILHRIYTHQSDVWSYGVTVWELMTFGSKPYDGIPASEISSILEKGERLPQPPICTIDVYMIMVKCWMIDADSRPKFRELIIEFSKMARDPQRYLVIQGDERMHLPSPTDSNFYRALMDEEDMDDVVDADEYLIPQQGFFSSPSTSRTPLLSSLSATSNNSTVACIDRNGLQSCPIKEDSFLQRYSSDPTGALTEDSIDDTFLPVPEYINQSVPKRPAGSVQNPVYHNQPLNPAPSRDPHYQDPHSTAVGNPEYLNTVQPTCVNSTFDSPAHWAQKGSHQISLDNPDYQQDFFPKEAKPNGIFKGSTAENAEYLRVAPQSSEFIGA

Row | Structure (SMILES) | inhibition [1] | inhibition [3] | inhibition (INH) [4] | inhibition [5] | inhibition (INH) [6] | inhibition [8] | IC50 [9] [nM] | inhibition (INH) [10] | IC50 [11] [nM] | inhibition [12] | IC50 [13] [nM] | solubility [14] [µg/mL] | IC50 [15] [nM] | inhibition [16] | IC50 [17] [nM] | IC50 [2] [nM] | Ratio IC50 [7] | Activity [18] | Activity [19]
1 | C=CC(=O)Nc1cc(Nc2nccc(-c3cn(C)c4c(F)cccc34)n2)c(OC)cc1N(C)CC[N+](C)(C)[O-] | Active | Active | Not Active | Active | Not Active | Active | 46.7 | Not Active | 595 | Active | 1140 | > 10000 | 89.9 | Active | 17.8 | 28400 | 33.4 | – | –
3 | C=CC(=O)Nc1cc(Nc2nccc(-c3cn(C)c4c(F)cccc34)n2)c(OC)cc1N(C)CCN(C)C | Active | Active | Not Active | Active | Not Active | Active | 20.5 | Not Active | 175 | Active | 875 | < 100 | 32.9 | Active | 6 | 15600 | 29.2 | – | –
4 | C=CC(=O)Nc1cc(Nc2nccc(-c3cn(C)c4ccc(F)cc34)n2)c(OC)cc1N(C)CC[N+](C)(C)[O-] | Active | Active | Not Active | Active | Not Active | Active | 26.2 | Not Active | 357 | Active | 892 | < 100 | 45.6 | Active | 10.2 | 15700 | 35 | – | –

More lines, in order of falling IC50 [9], values ahead:

Row | inhibition [1] | inhibition [3] | inhibition (INH) [4] | inhibition [5] | inhibition (INH) [6] | inhibition [8] | IC50 [9] [nM] | inhibition (INH) [10] | IC50 [11] [nM] | inhibition [12] | IC50 [13] [nM] | solubility [14] [µg/mL] | IC50 [15] [nM] | inhibition [16] | IC50 [17] [nM] | Structure (SMILES) | IC50 [2] [nM] | Ratio IC50 [7] | Activity [18] | Activity [19]
5 | Active | Active | Not Active | Active | Not Active | Active | 16.1 | Not Active | 318 | Active | 611 | > 10000 | 17.4 | Active | 6.4 | C=CC(=O)Nc1cc(Nc2nccc(-c3cn(C)c4ccccc34)n2)c(OC)cc1N(C)CC[N+](C)(C)[O-] | 15100 | 49.9 | Non-Toxic | Active
6 | Active | Active | Not Active | Active | Not Active | Active | 8.1 | Not Active | 166 | Active | 430 | < 100 | 15.3 | Active | 4.9 | C=CC(=O)Nc1cc(Nc2nccc(-c3cn(C)c4ccc(F)cc34)n2)c(OC)cc1N(C)CCN(C)C | 7900 | 34.3 | – | –
